In the library only some 2.5% were active in any assay of this set; here they are far more common.
EP2 mod = EP2 receptor (human) modulation; hit rate 0.83% among 260,000; P43116; induction, % at 25 µM; EP2-expressing cells, cAMP HTRF FRET, PGE2 co-stimulation;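 active = compounds whose cAMP rise, as percent of the full-agonist control response, exceeds 60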;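 also: rat C6 glioma line stably carrying human EP2 under a CMV promoter; the protocol text gives 20 µM as final concentration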
Target sequence (P43116 whole entry, looked up): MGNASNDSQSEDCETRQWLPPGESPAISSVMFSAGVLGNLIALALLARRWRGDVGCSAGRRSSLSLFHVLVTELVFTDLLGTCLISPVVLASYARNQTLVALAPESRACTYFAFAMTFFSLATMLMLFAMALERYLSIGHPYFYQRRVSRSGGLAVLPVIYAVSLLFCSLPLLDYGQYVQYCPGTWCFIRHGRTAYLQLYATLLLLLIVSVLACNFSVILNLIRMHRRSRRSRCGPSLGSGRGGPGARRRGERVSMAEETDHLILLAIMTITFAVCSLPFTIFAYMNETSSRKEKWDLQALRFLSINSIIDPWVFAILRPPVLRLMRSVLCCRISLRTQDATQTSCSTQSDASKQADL
EP2 antag = blocks the human prostaglandin E2 receptor EP2. hit rate 0.52% among 260,000. P43116. AID 1422. C6 glioma cells expressing human EP2, cAMP TR-FRET; cells stimulated with saturating PGE2. inhibition, % at 25 µM;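 active = percent inhibition above 40 after rounding to a whole number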;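 also: rat C6 glioma host cells with rolipram phosphodiesterase inhibitor present; the protocol text gives 20 µM as final concentration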
Tb hexokinase = blocks Trypanosoma brucei hexokinase 1 activity; recombinant TbHK1, G6PDH-coupled NADH A340; inhibition, % at 10 µM; hit rate 0.11% among 220,000; AID 1430;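 active = inhibition of 50% or more in the single-dose primary screen; inactive = inhibition below 50%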
PfG6PD inh = PfG6PD (Plasmodium falciparum) enzyme inhibition | hit rate 0.78% among 350,000 | AID 504690 | inhibition, % at 20 µM | PfGluPho enzyme, NADPH resazurin-diaphorase fluorescence;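 active = inhibition reaching at least a set limit at 20 µM in the primary screen, cut at about 59% in these data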
HKDC1 inhibitor = inhibitors of human hexokinase HKDC1; Q2TB90; recombinant HKDC1, G6PDH/diaphorase resazurin coupled fluorescence; inhibition, % at 20 µM; hit rate 0.16% among 340,000;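 active = inhibition above about 35% when tested at 20 µM, limit read from the data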
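Assay system – recombinant HKDC1 (HK5) hexokinase enzyme, produced in-house · Input – HKDC1 at 5 µg/mL · Reagent – glucose plus 1 mM ATP as hexokinase substrates · Timing – 90 min reaction incubation at room temperature, dark · Measured by – G6PDH/diaphorase-coupled fluorescence, 1 mM NADP, 100 µM resazurin, 525/613 nm · Benchmarks – DMSO-enzyme wells negative, buffer-substituted wells positive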
PHOSPHO1 block = inhibitors of human PHOSPHO1 phosphatase; recombinant PHOSPHO1, absorbance phosphatase assay; inhibition, % at 13.3 µM; hit rate 1.1% among 290,000; AID 1565; in the data active = inhibition above about 60%
Target sequence (Q8TCT1 whole entry, looked up): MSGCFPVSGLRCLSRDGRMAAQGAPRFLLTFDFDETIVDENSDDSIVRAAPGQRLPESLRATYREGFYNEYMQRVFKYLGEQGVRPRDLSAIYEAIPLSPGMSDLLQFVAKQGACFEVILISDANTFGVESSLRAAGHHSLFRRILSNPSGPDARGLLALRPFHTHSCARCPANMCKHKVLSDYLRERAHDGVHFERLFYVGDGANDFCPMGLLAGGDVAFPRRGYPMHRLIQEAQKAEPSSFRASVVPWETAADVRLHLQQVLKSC
PfG6PD confirm = confirmation of Plasmodium falciparum G6PD inhibitors | shares compounds with PfG6PD inh | recombinant PfGluPho, NADPH-diaphorase-resazurin fluorescence | inhibition, % at 20 µM | hit rate 34% among 2,400 | AID 504753;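 active = inhibition of at least 50% at 20 µM in any single replicate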
Diaph ctr 10uM = counter-screen for P. falciparum G6PD inhibitors: diaphorase inhibitors, oxidizers. shares compounds with PfG6PD inh. diaphorase-coupled resazurin reduction, fluorescence, NADPH 10 uM. inhibition, % at 20 µM. hit rate 39% among 820. AID 504862;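 active = average inhibition reaching 50% or more with the compound at 20 µM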;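 also: resorufin red fluorescence formed as diaphorase reduces resazurin using NADPH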
Diaphorase 30uM = diaphorase inhibition or oxidation at 30 uM NADPH. Diaphorase/resazurin coupled assay, resorufin fluorescence. shares compounds with PfG6PD inh. AID 504863. hit rate 29% among 820. inhibition, % at 20 µM;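 active = inhibition averaging 50% or more, tested at 20 µM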
Large screens that a line does not name were inactive (follow-up assays come after a bar, where shown).

O=C1N=C(N2CCOCC2)S/C1=C1\C(=O)N(Cc2ccccc2)c2ccc(Br)cc21	none (no result: EP2 mod, EP2 antag, Tb hexokinase, PfG6PD inh, HKDC1 inhibitor)
CCOC(=O)C1=C(C)N(C)C(=O)NC1c1cc2c(cc1[N+](=O)[O-])OCO2 (stereo not given)	PfG6PD inh 71 | PfG6PD confirm inactive
O=C(CN1CCC(n2nnc3cc(F)ccc32)CC1)N(c1ccccc1)c1ccc2ccccc2c1	none (no result: Tb hexokinase, PfG6PD inh, HKDC1 inhibitor, PHOSPHO1 block)
CCNC(=O)C1=C(O)c2sccc2N(C)S1(=O)=O	none
COC(=O)C(C(=O)OC)c1ccccc1[N+](=O)[O-]	none
COc1ccc(C(=O)c2c(C(F)(F)F)oc3c2C(=O)c2ccccc2C3=O)cc1	PfG6PD inh 76, PHOSPHO1 block 97 | PfG6PD confirm 35 | Diaph ctr 10uM inactive | Diaphorase 30uM inactive
Cn1c(=O)c2c([nH]c(=S)n2CCCc2ccccc2)n(C)c1=O	PfG6PD inh 68 (no result: EP2 mod, EP2 antag, Tb hexokinase) | PfG6PD confirm 53 | Diaph ctr 10uM inactive | Diaphorase 30uM inactive
CCOc1ccccc1C(=O)Nc1ccc(S(=O)(=O)Nc2nccc(C)n2)cc1	PfG6PD inh 73 (no result: EP2 mod, EP2 antag, Tb hexokinase) | PfG6PD confirm inactive
O=c1c2ccc(F)cc2sn1-c1ccccc1	PfG6PD inh 128 (no result: EP2 mod, EP2 antag, Tb hexokinase, HKDC1 inhibitor, PHOSPHO1 block) | PfG6PD confirm 106 | Diaph ctr 10uM inactive | Diaphorase 30uM inactive
CCOC(=O)c1cnc(-c2ccccc2O)nc1Cl	PfG6PD inh 60 | PfG6PD confirm inactive
Cc1ccc(-n2sc3cc(F)ccc3c2=O)c(C)c1	PfG6PD inh 124 (no result: EP2 mod, EP2 antag, Tb hexokinase, HKDC1 inhibitor, PHOSPHO1 block) | PfG6PD confirm 104 | Diaph ctr 10uM inactive | Diaphorase 30uM inactive
COc1cc(Sc2ccc(C)cc2)c(OC)cc1N	PfG6PD inh 60 | PfG6PD confirm 56 | Diaph ctr 10uM inactive | Diaphorase 30uM inactive
O=P(c1ccccc1)(c1ccccc1)c1nc(-c2ccccc2)oc1N1CCOCC1	none
COc1ccccc1Nc1nc(=O)[nH]nc1C	none
CC(O)CNc1nc2ccccc2n1CC(=O)NC12CC3CC(CC(C3)C1)C2 (stereo not given)	none
Cc1cccc(C(=O)NC(=S)NCc2ccccc2)c1	none (no result: EP2 mod, EP2 antag, Tb hexokinase, PHOSPHO1 block)
NC(=O)C1CCN(C(=O)c2cc(-c3ccc(Cl)cc3Cl)on2)CC1	none (no result: Tb hexokinase, PfG6PD inh, HKDC1 inhibitor, PHOSPHO1 block)
O=C(CSc1nnc(-c2cccs2)n1Cc1ccccc1)NCc1ccc2c(c1)OCO2	none
O=[N+]([O-])c1ccc2nc(/C=C/c3ccc(Cl)cc3)[nH]c2c1	PfG6PD inh 62 | PfG6PD confirm inactive
Cc1cc(-c2cncnc2C2CCN(S(=O)(=O)c3ccc4c(c3)OCCO4)CC2)on1	none (no result: EP2 antag, Tb hexokinase, PfG6PD inh, HKDC1 inhibitor, PHOSPHO1 block)
Cn1c(=O)c2[nH]c(=S)n(Cc3ccccc3)c2n(C)c1=O	none (no result: EP2 mod, EP2 antag, Tb hexokinase, PHOSPHO1 block)
O=C(O)c1cc(N2C(=O)C=CC2=O)cc(N2C(=O)C=CC2=O)c1	PfG6PD inh 121 (no result: EP2 mod, EP2 antag, Tb hexokinase, PHOSPHO1 block) | PfG6PD confirm 105 | Diaph ctr 10uM inactive | Diaphorase 30uM inactive
COC(=O)CSc1ncnc2c1sc1nc(N3CCOCC3)c3c(c12)CCCC3	none
CCOc1ccc(/C=C/[N+](=O)[O-])c2ccccc12	PfG6PD inh 64 | PfG6PD confirm inactive
O=C(Nc1nc2c(s1)CCCC2)c1ccc(Br)s1	PfG6PD inh 68 | PfG6PD confirm inactive
Cc1ccc(Nc2nc(-c3cccnc3)cs2)nc1	none (no result: Tb hexokinase, PfG6PD inh, HKDC1 inhibitor, PHOSPHO1 block)
Cc1ccc(CN(CCCn2ccnc2)Cc2cccc(O)c2)s1	none (no result: Tb hexokinase, PfG6PD inh, HKDC1 inhibitor, PHOSPHO1 block)
CC1CCN(c2nc3c(c(=O)[nH]2)CN(Cc2cccs2)CC3)CC1	none (no result: Tb hexokinase, PfG6PD inh, HKDC1 inhibitor, PHOSPHO1 block)
COC(=O)[C@H]1[C@H](c2ccccc2)[C@H](C(=O)OC)O[C@H]1c1ccccc1	none (no result: EP2 mod, EP2 antag, Tb hexokinase, PHOSPHO1 block)
COCC(C)n1c(C)cc(C(=O)CSc2nc(C)c(C)c(C)n2)c1C (stereo not given)	PfG6PD inh 60 | PfG6PD confirm inactive
Cc1nn(CC(=O)N2CCC(n3nnc(-c4ccccc4)n3)CC2)c(=O)c2ccccc12	none (no result: EP2 antag, Tb hexokinase, PfG6PD inh, HKDC1 inhibitor, PHOSPHO1 block)
CCOC(=O)C(=CNc1ccc(N2CCCCC2)c(S(=O)(=O)Nc2ccccc2OC)c1)C(=O)OCC	PfG6PD inh 65 (no result: EP2 mod, EP2 antag, Tb hexokinase, PHOSPHO1 block) | PfG6PD confirm inactive
O=C(Nc1nc2c(s1)CCCC2)c1ccc2ncsc2c1	PfG6PD inh 65 (no result: EP2 antag) | PfG6PD confirm inactive

Screens deposited in PubChem by several laboratories.
